Measurements published in ChEMBL document CHEMBL3872218, “Synthesis and T-type calcium channel-blocking effects of aryl(1,5-disubstituted-pyrazol-3-yl)methyl sulfonamides for neuropathic pain treatment” (Eur J Med Chem, 2016).
One block for each molecule: values may come before it.

What was measured:
[1] = target: T1, Voltage-dependent T-type calcium channel subunit alpha-1H (Homo sapiens, UniProt O95180); assay: Inhibition of Cav3.2 alpha1H (unknown origin) expressed in HEK293 cells assessed as decrease in KCl-induced depolarization mediated intracellular Ca2+ level at 10 uM by fluo3/AM based high throughput screening assay relative to control; assay type: cell-based
Procedure, shortened: (§1)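 HEK293 cells stably expressing Cav3.1 or Cav3.2 plated at 4 × 10⁴ cells/well and used the next day. Loaded 60 min at room temperature with […] fluo3/AM plus 0.001% Pluronic F-127 in HEPES-buffered saline (1.8 mM CaCl₂, pH 7.4). Ca²⁺ fluorescence read on FDSS6000 as % inhibition, compound at […].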

[2] = target: T2, Voltage-dependent T-type calcium channel subunit alpha-1G (Homo sapiens, UniProt O43497); assay: Inhibition of Cav3.1 alpha1G (unknown origin) expressed in HEK293 cells assessed as decrease in KCl-induced depolarization mediated intracellular Ca2+ level at 10 uM by fluo3/AM based high throughput screening assay relative to control; assay type: cell-based; procedure, shortened: as §1
Rattus norvegicus [3] = assay: Antineuropathic pain activity in rat spinal nerve ligation model assessed as effect on mechanical allodynia by measuring frequency of paw withdrawal at 100 mg/kg, po measured at 1 hr relative to control; assay type: functional
Procedure, shortened: (§2)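 Spinal nerve ligation rats tested 2 weeks after nerve surgery, 100 mg/kg oral, n = 4 per group. Behaviour re-tested at 1, 3 and 5 h after dosing. Mechanical allodynia: von Frey filament applied five times, every 3–4 s, to the hind paw on a wire mesh floor. Cold allodynia: acetone applied to the plantar hind paw on a metal mesh floor.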

Rattus norvegicus [4] = assay: Antineuropathic pain activity in rat spinal nerve ligation model assessed as effect on cold allodynia by measuring frequency of paw withdrawal at 100 mg/kg, po measured at 5 hrs relative to gabapentin; assay type: functional; procedure, shortened: as §2
Rattus norvegicus [5] = assay: Antineuropathic pain activity in rat spinal nerve ligation model assessed as effect on mechanical allodynia by measuring frequency of paw withdrawal at 100 mg/kg, po measured at 3 hrs relative to control; assay type: functional; procedure, shortened: as §2
CYP3A4 = CYP3A4 (Homo sapiens, UniProt P08684); assay: Inhibition of human CYP3A4 assessed as remaining activity at 10 uM using vivid CYP450 substrate measured after 15 mins by fluorescence assay relative to ketoconazole; assay type: ADME; details: probe vivid CYP450 substrate, read-out: Activity
Procedure, shortened: (§3)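 Vivid fluorescence CYP assay: test compound at […] in water, mixed with BACULOSOMES master pre-mix and regeneration system, preincubated 15 min at 37 °C. Reaction started with Vivid substrate and NADPH. Remaining activity read by fluorescence as % of control, triplicate, mean ± SD. Isoform-specific reference inhibitors: α-naphthoflavone (1A2), sulfaphenazole (2C9), quinidine (2D6), ketoconazole (3A4).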

Rattus norvegicus [6] = assay: Antineuropathic pain activity in rat spinal nerve ligation model assessed as effect on cold allodynia by measuring frequency of paw withdrawal at 100 mg/kg, po measured at 3 hrs relative to control; assay type: functional; procedure, shortened: as §2
Rattus norvegicus [7] = assay: Antineuropathic pain activity in rat spinal nerve ligation model assessed as effect on cold allodynia by measuring frequency of paw withdrawal at 100 mg/kg, po measured at 5 hrs relative to control; assay type: functional; procedure, shortened: as §2
[8] = target: T2, Voltage-dependent T-type calcium channel subunit alpha-1G; assay: Inhibition of Cav3.1 alpha1G (unknown origin) expressed in HEK293 cells by whole-cell patch clamp method; assay type: cell-based
Procedure, shortened: (§4)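 Whole-cell patch clamp on HEK293 cells expressing Cav3.1 or Cav3.2. T-type currents evoked every 15 s by a 50-ms step from −100 mV to −30 mV. External solution (mM): 140 NaCl, 2 CaCl₂, 10 HEPES, 10 glucose, pH 7.4.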

[9] = target: T1, Voltage-dependent T-type calcium channel subunit alpha-1H; assay: Inhibition of Cav3.2 alpha1H (unknown origin) expressed in HEK293 cells by whole-cell patch clamp method; assay type: cell-based; procedure, shortened: as §4
Rattus norvegicus [10] = assay: Antineuropathic pain activity in rat spinal nerve ligation model assessed as effect on cold allodynia by measuring frequency of paw withdrawal at 100 mg/kg, po measured at 3 hrs relative to gabapentin; assay type: functional; procedure, shortened: as §2
Rattus norvegicus [11] = assay: Antineuropathic pain activity in rat spinal nerve ligation model assessed as effect on mechanical allodynia by measuring frequency of paw withdrawal at 100 mg/kg, po measured at 5 hrs relative to gabapentin; assay type: functional; procedure, shortened: as §2
Rattus norvegicus [12] = assay: Antineuropathic pain activity in rat spinal nerve ligation model assessed as effect on mechanical allodynia by measuring frequency of paw withdrawal at 100 mg/kg, po measured at 1 hr relative to gabapentin; assay type: functional; procedure, shortened: as §2
[13] = Metabolic stability in human liver microsomes assessed as compound remaining at 1 uM in presence of NADPH as cofactor by LC-MS/MS method; assay type: ADME; details: read-out: Stability
Procedure, shortened: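 Pooled mixed-gender human liver microsomes incubated with compound at 37 °C with NADPH as cofactor. Result given as % parent compound remaining.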

Rattus norvegicus [14] = assay: Antineuropathic pain activity in rat spinal nerve ligation model assessed as effect on cold allodynia by measuring frequency of paw withdrawal at 100 mg/kg, po measured at 1 hr relative to gabapentin; assay type: functional; procedure, shortened: as §2
CYP2D6 = CYP2D6 (Homo sapiens, UniProt P10635); assay: Inhibition of human CYP2D6 assessed as remaining activity at 10 uM using vivid CYP450 substrate measured after 15 mins by fluorescence assay relative to quinidine; assay type: ADME; details: probe vivid CYP450 substrate, read-out: Activity; procedure, shortened: as §3
CYP2C9 = CYP2C9 (Homo sapiens, UniProt P11712); assay: Inhibition of human CYP2C9 assessed as remaining activity at 10 uM using vivid CYP450 substrate measured after 15 mins by fluorescence assay relative to sulfaphenazol; assay type: ADME; details: probe vivid CYP450 substrate, read-out: Activity; procedure, shortened: as §3
Homo sapiens = organism: Homo sapiens; assay: Inhibition of N-type Ca2+ channel (unknown origin) at 10 uM by whole-cell patch clamp method relative to control
Rattus norvegicus [15] = assay: Antineuropathic pain activity in rat spinal nerve ligation model assessed as effect on cold allodynia by measuring frequency of paw withdrawal at 100 mg/kg, po measured at 1 hr relative to control; assay type: functional; procedure, shortened: as §2
Rattus norvegicus [16] = assay: Antineuropathic pain activity in rat spinal nerve ligation model assessed as effect on mechanical allodynia by measuring frequency of paw withdrawal at 100 mg/kg, po measured at 5 hrs relative to control; assay type: functional; procedure, shortened: as §2
Rattus norvegicus [17] = assay: Antineuropathic pain activity in rat spinal nerve ligation model assessed as effect on mechanical allodynia by measuring frequency of paw withdrawal at 100 mg/kg, po measured at 3 hrs relative to gabapentin; assay type: functional; procedure, shortened: as §2

T1 sequence (O95180 whole entry): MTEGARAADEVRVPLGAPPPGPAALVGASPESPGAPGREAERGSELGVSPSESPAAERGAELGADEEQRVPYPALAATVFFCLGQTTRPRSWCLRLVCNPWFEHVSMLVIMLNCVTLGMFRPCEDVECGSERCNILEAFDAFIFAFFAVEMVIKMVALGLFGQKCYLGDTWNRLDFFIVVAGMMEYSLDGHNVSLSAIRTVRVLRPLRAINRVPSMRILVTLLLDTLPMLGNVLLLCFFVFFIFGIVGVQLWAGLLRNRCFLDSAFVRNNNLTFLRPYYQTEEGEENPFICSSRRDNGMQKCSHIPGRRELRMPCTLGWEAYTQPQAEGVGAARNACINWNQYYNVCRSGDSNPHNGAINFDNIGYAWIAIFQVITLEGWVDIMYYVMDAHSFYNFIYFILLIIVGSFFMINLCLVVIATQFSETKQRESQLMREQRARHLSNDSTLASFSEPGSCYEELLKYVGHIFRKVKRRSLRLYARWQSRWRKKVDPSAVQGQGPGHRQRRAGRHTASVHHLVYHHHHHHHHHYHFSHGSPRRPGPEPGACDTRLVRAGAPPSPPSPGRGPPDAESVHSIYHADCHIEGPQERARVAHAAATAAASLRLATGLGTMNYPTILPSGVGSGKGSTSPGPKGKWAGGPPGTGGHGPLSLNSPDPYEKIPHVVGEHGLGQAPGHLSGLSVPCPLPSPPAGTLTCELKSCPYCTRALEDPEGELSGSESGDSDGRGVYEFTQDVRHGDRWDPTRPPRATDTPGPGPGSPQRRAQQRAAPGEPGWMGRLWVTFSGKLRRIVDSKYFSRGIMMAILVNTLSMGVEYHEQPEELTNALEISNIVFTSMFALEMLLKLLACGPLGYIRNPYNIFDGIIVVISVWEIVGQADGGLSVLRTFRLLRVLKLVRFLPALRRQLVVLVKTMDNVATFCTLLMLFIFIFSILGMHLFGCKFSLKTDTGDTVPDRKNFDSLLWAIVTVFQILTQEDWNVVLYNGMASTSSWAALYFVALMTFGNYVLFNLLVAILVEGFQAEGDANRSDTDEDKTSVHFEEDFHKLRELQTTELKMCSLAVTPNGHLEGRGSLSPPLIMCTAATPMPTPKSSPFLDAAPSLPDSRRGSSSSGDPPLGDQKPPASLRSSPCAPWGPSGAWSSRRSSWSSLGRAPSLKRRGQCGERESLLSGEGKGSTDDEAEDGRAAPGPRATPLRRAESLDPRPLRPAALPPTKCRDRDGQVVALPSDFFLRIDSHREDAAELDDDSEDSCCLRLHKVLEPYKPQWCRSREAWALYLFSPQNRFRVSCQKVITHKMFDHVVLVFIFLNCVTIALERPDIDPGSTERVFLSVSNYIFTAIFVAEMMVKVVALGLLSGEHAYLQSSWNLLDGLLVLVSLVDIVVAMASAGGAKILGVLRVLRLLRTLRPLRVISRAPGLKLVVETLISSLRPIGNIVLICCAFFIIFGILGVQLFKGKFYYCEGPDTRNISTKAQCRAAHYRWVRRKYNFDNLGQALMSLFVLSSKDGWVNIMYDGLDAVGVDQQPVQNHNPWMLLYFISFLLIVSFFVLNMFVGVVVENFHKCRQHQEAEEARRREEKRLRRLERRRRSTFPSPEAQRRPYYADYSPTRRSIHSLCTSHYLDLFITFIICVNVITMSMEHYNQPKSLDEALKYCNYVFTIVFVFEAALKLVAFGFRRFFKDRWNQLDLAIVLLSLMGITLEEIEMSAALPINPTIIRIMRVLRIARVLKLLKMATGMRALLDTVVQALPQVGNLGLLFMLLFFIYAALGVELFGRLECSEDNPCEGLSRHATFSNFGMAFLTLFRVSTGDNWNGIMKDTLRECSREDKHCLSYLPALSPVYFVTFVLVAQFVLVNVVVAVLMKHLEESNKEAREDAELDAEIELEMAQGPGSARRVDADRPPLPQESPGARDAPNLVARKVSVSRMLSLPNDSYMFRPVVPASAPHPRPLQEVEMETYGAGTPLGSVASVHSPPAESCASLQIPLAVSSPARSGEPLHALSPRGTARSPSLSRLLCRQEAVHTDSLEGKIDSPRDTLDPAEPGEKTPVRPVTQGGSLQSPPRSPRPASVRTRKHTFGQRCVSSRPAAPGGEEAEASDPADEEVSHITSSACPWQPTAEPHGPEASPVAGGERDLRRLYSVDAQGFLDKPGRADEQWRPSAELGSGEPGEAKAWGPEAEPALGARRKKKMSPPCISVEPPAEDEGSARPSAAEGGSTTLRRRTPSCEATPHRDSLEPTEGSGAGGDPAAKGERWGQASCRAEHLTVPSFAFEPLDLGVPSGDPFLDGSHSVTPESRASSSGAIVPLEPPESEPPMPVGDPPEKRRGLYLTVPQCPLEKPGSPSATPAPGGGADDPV
T2 sequence (O43497 whole entry): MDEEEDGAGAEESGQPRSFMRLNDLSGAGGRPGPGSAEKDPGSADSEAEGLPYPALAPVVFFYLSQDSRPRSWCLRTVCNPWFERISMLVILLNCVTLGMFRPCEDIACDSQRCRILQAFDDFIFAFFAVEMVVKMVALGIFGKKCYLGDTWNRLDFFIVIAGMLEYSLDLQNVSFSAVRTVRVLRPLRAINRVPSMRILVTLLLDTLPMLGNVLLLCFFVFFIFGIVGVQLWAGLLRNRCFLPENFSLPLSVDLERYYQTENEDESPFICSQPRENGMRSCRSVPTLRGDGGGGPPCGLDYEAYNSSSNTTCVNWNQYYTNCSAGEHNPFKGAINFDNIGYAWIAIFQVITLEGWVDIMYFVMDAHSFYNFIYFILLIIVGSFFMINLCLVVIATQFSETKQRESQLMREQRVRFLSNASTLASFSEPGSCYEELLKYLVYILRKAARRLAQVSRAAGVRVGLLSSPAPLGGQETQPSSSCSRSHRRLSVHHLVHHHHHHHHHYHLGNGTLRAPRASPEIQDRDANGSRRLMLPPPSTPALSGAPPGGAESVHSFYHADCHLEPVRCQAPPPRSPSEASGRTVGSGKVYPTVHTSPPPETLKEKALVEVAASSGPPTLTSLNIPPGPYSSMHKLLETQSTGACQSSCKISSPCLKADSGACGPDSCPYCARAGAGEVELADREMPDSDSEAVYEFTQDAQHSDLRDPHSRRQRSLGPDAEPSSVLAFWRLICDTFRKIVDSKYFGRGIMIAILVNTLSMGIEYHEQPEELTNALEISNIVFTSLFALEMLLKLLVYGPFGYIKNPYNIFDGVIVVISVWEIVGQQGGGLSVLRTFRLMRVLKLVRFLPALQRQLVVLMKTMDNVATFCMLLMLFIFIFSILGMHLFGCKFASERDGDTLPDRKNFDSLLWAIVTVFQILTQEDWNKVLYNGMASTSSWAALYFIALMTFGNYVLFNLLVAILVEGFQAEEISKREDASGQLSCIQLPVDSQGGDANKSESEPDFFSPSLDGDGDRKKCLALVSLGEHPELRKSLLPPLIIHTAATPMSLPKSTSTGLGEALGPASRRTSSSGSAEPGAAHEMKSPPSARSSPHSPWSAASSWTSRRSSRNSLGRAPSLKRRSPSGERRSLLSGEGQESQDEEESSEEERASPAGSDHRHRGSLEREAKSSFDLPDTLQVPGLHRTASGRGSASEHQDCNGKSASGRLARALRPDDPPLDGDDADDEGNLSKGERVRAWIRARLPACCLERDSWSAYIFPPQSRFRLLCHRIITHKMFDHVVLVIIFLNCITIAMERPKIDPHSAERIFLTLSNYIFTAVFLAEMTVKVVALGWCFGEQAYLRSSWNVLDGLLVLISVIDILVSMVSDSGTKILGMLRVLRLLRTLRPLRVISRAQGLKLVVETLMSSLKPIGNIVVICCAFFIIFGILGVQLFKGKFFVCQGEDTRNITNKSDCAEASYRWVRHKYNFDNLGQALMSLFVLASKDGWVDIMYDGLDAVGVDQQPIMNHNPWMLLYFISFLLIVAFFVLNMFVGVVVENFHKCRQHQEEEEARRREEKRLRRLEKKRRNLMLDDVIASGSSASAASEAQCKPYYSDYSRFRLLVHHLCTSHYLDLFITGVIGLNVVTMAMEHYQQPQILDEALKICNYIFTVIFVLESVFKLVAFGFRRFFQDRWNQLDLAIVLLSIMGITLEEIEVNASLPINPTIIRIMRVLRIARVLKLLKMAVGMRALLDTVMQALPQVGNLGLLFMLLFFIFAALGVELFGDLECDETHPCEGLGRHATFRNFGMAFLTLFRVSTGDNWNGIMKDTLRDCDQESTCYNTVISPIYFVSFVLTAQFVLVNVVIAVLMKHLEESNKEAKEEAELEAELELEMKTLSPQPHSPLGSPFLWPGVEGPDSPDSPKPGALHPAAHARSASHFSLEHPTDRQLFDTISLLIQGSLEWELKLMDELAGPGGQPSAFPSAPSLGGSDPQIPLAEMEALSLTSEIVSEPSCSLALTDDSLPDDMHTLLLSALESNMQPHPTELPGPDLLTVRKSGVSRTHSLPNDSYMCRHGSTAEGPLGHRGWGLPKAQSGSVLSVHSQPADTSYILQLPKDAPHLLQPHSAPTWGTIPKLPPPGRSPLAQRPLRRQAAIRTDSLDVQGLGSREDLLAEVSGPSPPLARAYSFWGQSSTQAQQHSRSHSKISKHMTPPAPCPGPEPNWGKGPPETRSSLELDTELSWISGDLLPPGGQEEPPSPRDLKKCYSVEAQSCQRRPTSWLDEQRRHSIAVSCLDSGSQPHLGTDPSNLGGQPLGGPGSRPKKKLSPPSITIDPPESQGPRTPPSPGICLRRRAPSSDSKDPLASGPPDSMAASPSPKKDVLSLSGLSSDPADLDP

SMILES: CC(C)(C)n1nc(CNS(=O)(=O)c2ccccc2)cc1-c1cccc(F)c1
inhibition [1]: 53.5%
inhibition [2]: 51.5%

SMILES: CC(C)Cc1cc(CNS(=O)(=O)c2c(Cl)cccc2Cl)nn1-c1ccccc1
inhibition [1]: 56%
inhibition [2]: 36.9%

SMILES: CC(C)Cc1cc(CNS(=O)(=O)c2cccc(I)c2)nn1-c1ccccc1
inhibition [1]: 44.9%
inhibition [2]: 46.4%

SMILES: CC(C)Cc1cc(CNS(=O)(=O)c2cccc3cccnc23)nn1-c1ccccc1
inhibition [1]: 61.4%
inhibition [2]: 29.8%

SMILES: COCC(=O)O[C@]1(CCN(C)CCCc2nc3ccccc3[nH]2)CCc2cc(F)ccc2[C@@H]1C(C)C [MIBEFRADIL]
MPE (Rattus norvegicus [3]): 17.29%
MPE (Rattus norvegicus [4]): 145.05%
MPE (Rattus norvegicus [5]): 41.44%
MPE (Rattus norvegicus [6]): 34.77%
MPE (Rattus norvegicus [7]): 63.33%
MPE (Rattus norvegicus [10]): 43.19%
MPE (Rattus norvegicus [11]): 92.23%
MPE (Rattus norvegicus [12]): 156.75%
MPE (Rattus norvegicus [14]): 57.37%
MPE (Rattus norvegicus [15]): 25.25%
MPE (Rattus norvegicus [16]): 41.76%
MPE (Rattus norvegicus [17]): 72.78%

SMILES: CC(C)(C)n1nc(CNS(=O)(=O)c2ccccc2)cc1-c1ccccc1
inhibition [1]: 10.4%
inhibition [2]: 55.5%

Continued, in another order:

inhibition [1]: 6.66%
inhibition [2]: 7.09%
SMILES: CC(C)Cc1cc(CNS(=O)(=O)Cc2cccc3ccccc23)nn1-c1ccccc1

activity at 0.25 h, 10 µM (CYP3A4): 38.7%
IC50 [8]: 12.4 µM
IC50 [9]: 14.6 µM
inhibition [1]: 68.6%
remaining at 1 µM [13]: 88.2%
activity at 0.25 h, 10 µM (CYP2D6): 45.2%
activity at 0.25 h, 10 µM (CYP2C9): 45.2%
inhibition (Homo sapiens): 42.2%
inhibition [2]: 70.5%
SMILES: CC(C)Cc1cc(CNS(=O)(=O)CCc2ccccc2)nn1-c1ccccc1
MPE (Rattus norvegicus [3]): -3.8%
MPE (Rattus norvegicus [4]): 7.05%
MPE (Rattus norvegicus [5]): -7.3%
MPE (Rattus norvegicus [6]): 9.07%
MPE (Rattus norvegicus [7]): 3.08%
MPE (Rattus norvegicus [10]): 11.27%
MPE (Rattus norvegicus [11]): -10.34%
MPE (Rattus norvegicus [12]): -34.45%
MPE (Rattus norvegicus [14]): 7%
MPE (Rattus norvegicus [15]): 3.08%
MPE (Rattus norvegicus [16]): -4.68%
MPE (Rattus norvegicus [17]): -12.82%

inhibition [1]: 24.9%
inhibition [2]: 19.8%
SMILES: CC(C)Cc1cc(CNS(=O)(=O)c2ccc3ccccc3c2)nn1-c1ccccc1

inhibition [1]: 55.7%
inhibition [2]: 57.6%
SMILES: CC(C)Cc1cc(CNS(=O)(=O)c2cccc(Cl)c2)nn1-c1ccccc1
